ChEMBL document CHEMBL3627690, “Scaffold-Hopping and Structure-Based Discovery of Potent, Selective, And Brain Penetrant N-(1H-Pyrazol-3-yl)pyridin-2-amine Inhibitors of Dual Leucine Zipper Kinase (DLK, MAP3K12)” (J Med Chem, 2015)
pIC50, pKi: −log10 of the molar value. The source made the active and inactive calls. The rule behind the calls is not given here.

Columns and labels:
human MDR1 = assay: Permeability across apical to basolateral side in MDCK cells transfected with human MDR1 at 5 uM by LC-MS/MS analysis; settings: dog
[1] = biological target: T1, Mitogen-activated protein kinase kinase kinase 12 (Homo sapiens, UniProt Q12852); assay: Inhibition of N-terminally GST- tagged human DLK catalytic domain (1 to 520 amino acids) using N-terminally HIS-tagged MKK4 K131M as substrate incubated for 60 mins by TR-FRET assay
T1 sequence (Q12852 whole entry): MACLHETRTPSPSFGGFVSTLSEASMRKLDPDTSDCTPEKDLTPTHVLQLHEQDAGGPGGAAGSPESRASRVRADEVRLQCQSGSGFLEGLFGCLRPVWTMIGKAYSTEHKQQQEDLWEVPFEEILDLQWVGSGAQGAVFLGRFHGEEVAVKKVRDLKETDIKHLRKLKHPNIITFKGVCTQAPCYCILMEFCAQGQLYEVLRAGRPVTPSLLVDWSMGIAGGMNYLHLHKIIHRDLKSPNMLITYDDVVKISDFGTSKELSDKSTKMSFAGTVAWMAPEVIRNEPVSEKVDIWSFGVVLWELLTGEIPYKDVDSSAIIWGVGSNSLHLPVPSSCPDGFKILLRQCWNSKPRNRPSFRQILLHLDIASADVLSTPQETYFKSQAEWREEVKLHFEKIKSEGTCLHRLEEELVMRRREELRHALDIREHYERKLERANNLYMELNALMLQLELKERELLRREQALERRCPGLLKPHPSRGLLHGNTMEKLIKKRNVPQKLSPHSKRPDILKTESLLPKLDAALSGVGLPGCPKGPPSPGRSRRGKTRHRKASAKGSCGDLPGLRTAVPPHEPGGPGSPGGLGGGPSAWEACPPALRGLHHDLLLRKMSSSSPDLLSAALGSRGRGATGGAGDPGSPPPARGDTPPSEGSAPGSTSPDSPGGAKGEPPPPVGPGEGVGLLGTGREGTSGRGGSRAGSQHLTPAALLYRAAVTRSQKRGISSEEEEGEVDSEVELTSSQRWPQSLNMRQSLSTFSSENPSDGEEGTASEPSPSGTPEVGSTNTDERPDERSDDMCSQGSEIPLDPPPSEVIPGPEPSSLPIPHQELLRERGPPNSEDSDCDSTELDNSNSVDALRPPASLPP

Rattus norvegicus = assay: Free clearance in […] rat at 0.4 or 1 mg/kg, iv and 1 or 5 mg/kg, po; type: ADME, organism-based; settings: in vivo
Summary of the method: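 Rat PK used iv dosing at 0.4 or 1 mg/kg in 60% PEG solution and po dosing at 1 or 5 mg/kg as an aqueous 1% methylcellulose suspension. Free clearance is CL/fu, where fu is the fraction unbound in plasma.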

[2] = Plasma clearance in […] rat at 0.4 or 1 mg/kg, iv and 1 or 5 mg/kg, po; type: ADME, organism-based
Summary of the method: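 Rat PK: iv dosing at 0.4 or 1 mg/kg as a 60% PEG solution, po dosing at 1 or 5 mg/kg as an aqueous suspension with 1% methylcellulose.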

[3] = biological target: T2, Mitogen-activated protein kinase kinase kinase 12 (Homo sapiens) (UniProt Q12852); assay: Inhibition of Flag DLK (unknown origin) transfected in HEK293 cells assessed as reduction of phosphorylation of MKK4 at 0.1 to 10 uM incubated for 5 hrs measured by Western blot analysis; type: cell-based
T2 sequence (whole entry): T1 sequence (Q12852 whole entry)
Summary of the method: (§1)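 HEK293 cells were transfected with Flag-tagged DLK, with kinase-dead DLK K152A as comparator, 24 h before compound addition. Cells were then exposed to compound for 5 h. Phospho-MKK4, phospho-MKK7, phospho-JNK and phospho-c-Jun were probed.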

[4] = biological target: T2, Mitogen-activated protein kinase kinase kinase 12 (Homo sapiens); assay: Inhibition of Flag DLK (unknown origin) transfected in HEK293 cells assessed as reduction of phosphorylation of JNK at 0.1 to 10 uM incubated for 5 hrs measured by Western blot analysis; type: cell-based; summary of the method: as §1
[5] = biological target: T2, Mitogen-activated protein kinase kinase kinase 12 (Homo sapiens); assay: Inhibition of Flag DLK (unknown origin) transfected in HEK293 cells assessed as reduction of phosphorylation of c-Jun at 0.1 to 10 uM incubated for 5 hrs measured by Western blot analysis; type: cell-based; summary of the method: as §1
[6] = biological target: Serine/threonine-protein kinase Nek1 (Homo sapiens) (UniProt Q96PY6); assay: Inhibition of NEK1 (unknown origin) at 1 uM by FRET method
Summary of the method: (§2)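 Single-point screen at 1 uM against a panel of 58 representative kinases. Readout was labeled-peptide phosphorylation by FRET (Z′-LYTE), using the vendor's protocols.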

[7] = biological target: Platelet-derived growth factor receptor beta (Homo sapiens) (UniProt P09619); assay: Inhibition of PDGFRbeta (unknown origin) at 1 uM by FRET method; summary of the method: as §2
[8] = biological target: Ribosomal protein S6 kinase alpha-3 (Homo sapiens) (UniProt P51812); assay: Inhibition of Rsk2 (unknown origin) at 1 uM by FRET method; summary of the method: as §2
TAK1/TAB1 (Homo sapiens) = TAK1/TAB1 (Homo sapiens) (UniProt Q15750+O43318); assay: Inhibition of TAK1-TAB1 (unknown origin) at 1 uM by FRET method; type: protein-complex assay; summary of the method: as §2
[9] = biological target: High affinity nerve growth factor receptor (Homo sapiens, UniProt P04629); assay: Inhibition of TrkA (unknown origin) at 1 uM by FRET method; summary of the method: as §2
[10] = biological target: Tyrosine-protein kinase ABL1 (Homo sapiens) (UniProt P00519); assay: Inhibition of Abl (unknown origin) at 1 uM by FRET method
Summary of the method: (§3)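 SelectScreen panel of 58 kinases, each tested at a single 1 µM compound concentration. Read-out was Z′-LYTE FRET of labeled peptide phosphorylation, run by the vendor's protocols, reported as percent inhibition.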

[11] = biological target: RAC-alpha serine/threonine-protein kinase (Homo sapiens) (UniProt P31749); assay: Inhibition of AKT1 (unknown origin) at 1 uM by FRET method; summary of the method: as §3
[12] = biological target: Macrophage colony-stimulating factor 1 receptor (Homo sapiens, UniProt P07333); assay: Inhibition of CSF1R (unknown origin) at 1 uM by FRET method; summary of the method: as §3
[13] = biological target: Tyrosine-protein kinase Lck (Homo sapiens) (UniProt P06239); assay: Inhibition of Lck (unknown origin) at 1 uM by FRET method; summary of the method: as §3
[14] = biological target: Dual specificity mitogen-activated protein kinase kinase 4 (Homo sapiens, UniProt P45985); assay: Inhibition of MKK4 (unknown origin) using KFMMTPpYVVTR substrate incubated for 1 hr measured by MpTPpYV probe-based fluorescence polarization assay
Summary of the method: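 MKK4 at 30 nM was incubated with 100 µM KFMMTPpYVVTR peptide, 5 µM ATP and 3.3 nM fluorescent MpTPpYV probe. Buffer was 50 mM HEPES pH 7.5 with 5 mM MgCl2 and 10 mM DTT. Reaction ran 1 h at 23 °C, was stopped with EDTA plus anti-phospho-JNK antibody, and read by FP (ex 633/em 670 nm). Activity was normalized to the positive control.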

[15] = biological target: Dual specificity mitogen-activated protein kinase kinase 7 (Homo sapiens, UniProt O14733); assay: Inhibition of MKK7 (unknown origin) using KFMMpTPYVVTR substrate incubated for 1 hr measured by MpTPpYV probe-based fluorescence polarization assay
Sequence of Dual specificity mitogen-activated protein kinase kinase 7 (O14733 whole entry): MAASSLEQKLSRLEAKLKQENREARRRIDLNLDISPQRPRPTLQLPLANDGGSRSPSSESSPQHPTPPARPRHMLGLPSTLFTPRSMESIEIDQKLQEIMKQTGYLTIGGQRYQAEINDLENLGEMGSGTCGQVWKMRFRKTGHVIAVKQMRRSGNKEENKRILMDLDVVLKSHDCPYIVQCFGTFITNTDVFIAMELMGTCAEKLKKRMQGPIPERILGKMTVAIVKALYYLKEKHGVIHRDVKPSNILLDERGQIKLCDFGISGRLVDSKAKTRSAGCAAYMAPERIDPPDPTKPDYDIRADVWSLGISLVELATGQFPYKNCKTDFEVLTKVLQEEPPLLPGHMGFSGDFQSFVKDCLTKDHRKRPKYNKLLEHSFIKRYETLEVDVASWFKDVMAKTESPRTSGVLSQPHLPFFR

Sequence of High affinity nerve growth factor receptor (P04629 33-796 limits assumed): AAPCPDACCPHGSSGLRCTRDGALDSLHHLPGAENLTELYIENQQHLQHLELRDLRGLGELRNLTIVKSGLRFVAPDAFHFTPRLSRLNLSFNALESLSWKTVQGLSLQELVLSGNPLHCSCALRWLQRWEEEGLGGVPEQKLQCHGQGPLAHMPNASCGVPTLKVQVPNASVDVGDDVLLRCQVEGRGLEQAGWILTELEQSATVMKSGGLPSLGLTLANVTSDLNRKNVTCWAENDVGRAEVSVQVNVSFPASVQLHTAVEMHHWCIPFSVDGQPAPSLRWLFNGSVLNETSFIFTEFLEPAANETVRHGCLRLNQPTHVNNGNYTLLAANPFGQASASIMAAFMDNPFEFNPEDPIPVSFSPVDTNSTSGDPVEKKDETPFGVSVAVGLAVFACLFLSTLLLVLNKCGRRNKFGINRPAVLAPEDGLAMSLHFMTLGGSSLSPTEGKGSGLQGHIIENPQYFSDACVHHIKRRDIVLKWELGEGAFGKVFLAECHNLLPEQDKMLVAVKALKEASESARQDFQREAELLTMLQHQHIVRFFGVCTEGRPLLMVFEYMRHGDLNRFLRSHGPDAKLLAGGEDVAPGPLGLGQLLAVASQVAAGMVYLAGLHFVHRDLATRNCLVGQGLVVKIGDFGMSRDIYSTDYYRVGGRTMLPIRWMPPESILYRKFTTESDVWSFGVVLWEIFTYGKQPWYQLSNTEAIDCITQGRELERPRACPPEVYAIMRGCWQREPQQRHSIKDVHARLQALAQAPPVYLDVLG
Sequence of Serine/threonine-protein kinase Nek1 (Homo sapiens) (Q96PY6 whole entry): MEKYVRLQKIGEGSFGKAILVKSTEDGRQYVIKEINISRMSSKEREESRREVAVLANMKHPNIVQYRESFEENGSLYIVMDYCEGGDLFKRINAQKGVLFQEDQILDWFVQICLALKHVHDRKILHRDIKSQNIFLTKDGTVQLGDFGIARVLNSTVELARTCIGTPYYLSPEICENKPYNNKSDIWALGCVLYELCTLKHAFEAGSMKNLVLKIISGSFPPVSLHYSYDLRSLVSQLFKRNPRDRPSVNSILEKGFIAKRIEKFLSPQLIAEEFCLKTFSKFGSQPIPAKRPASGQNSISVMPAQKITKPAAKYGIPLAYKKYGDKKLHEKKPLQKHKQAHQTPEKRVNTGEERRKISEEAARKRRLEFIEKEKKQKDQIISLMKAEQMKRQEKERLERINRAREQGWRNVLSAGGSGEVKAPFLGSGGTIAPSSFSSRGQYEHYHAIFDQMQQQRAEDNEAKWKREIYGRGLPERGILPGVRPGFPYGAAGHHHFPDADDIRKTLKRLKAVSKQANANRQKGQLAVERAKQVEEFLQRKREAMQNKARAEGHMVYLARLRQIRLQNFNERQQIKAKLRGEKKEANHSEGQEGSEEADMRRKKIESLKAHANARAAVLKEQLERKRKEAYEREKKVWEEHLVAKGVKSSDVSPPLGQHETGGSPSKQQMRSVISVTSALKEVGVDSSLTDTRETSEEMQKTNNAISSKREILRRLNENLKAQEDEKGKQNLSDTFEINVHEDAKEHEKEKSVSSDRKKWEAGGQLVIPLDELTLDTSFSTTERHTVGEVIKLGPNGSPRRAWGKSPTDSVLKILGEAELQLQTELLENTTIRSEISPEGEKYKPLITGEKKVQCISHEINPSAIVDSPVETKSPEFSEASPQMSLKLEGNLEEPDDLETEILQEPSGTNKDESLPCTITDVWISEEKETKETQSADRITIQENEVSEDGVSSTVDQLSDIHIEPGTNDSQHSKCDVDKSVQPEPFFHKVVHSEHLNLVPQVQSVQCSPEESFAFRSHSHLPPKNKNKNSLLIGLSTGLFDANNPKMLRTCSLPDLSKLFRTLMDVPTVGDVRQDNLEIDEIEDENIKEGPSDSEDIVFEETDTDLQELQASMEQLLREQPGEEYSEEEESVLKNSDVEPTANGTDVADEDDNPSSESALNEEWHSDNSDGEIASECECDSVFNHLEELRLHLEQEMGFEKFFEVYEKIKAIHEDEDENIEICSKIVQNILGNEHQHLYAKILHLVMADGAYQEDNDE
Sequence of Tyrosine-protein kinase ABL1 (Homo sapiens) (P00519 whole entry): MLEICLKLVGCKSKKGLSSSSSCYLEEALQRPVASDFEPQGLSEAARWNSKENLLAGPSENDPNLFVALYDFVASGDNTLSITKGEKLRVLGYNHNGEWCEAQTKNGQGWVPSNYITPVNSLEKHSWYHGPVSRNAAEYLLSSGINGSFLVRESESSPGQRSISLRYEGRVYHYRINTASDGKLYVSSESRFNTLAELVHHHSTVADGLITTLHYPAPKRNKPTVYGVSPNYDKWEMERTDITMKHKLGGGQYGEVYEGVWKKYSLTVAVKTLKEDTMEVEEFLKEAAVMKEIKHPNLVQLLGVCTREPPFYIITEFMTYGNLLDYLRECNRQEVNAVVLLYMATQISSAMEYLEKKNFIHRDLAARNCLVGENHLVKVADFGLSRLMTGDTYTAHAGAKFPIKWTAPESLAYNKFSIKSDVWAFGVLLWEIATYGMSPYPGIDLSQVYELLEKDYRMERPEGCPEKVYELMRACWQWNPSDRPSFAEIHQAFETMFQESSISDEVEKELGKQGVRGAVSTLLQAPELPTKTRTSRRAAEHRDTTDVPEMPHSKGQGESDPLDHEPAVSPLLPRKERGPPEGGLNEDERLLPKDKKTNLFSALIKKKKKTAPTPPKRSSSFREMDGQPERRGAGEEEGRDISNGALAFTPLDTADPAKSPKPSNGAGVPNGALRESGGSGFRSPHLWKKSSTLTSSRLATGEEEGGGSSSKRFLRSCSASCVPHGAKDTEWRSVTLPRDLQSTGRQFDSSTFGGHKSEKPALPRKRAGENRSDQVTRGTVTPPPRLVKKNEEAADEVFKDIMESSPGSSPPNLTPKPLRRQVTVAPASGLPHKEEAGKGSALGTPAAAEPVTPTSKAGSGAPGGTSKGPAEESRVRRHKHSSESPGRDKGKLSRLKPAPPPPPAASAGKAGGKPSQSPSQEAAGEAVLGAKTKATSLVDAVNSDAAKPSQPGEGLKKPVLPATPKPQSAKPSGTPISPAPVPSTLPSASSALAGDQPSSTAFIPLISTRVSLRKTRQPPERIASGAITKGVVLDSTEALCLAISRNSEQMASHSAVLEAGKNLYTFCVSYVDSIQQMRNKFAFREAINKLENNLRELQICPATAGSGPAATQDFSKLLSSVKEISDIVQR
Sequence of Ribosomal protein S6 kinase alpha-3 (Homo sapiens) (P51812 whole entry): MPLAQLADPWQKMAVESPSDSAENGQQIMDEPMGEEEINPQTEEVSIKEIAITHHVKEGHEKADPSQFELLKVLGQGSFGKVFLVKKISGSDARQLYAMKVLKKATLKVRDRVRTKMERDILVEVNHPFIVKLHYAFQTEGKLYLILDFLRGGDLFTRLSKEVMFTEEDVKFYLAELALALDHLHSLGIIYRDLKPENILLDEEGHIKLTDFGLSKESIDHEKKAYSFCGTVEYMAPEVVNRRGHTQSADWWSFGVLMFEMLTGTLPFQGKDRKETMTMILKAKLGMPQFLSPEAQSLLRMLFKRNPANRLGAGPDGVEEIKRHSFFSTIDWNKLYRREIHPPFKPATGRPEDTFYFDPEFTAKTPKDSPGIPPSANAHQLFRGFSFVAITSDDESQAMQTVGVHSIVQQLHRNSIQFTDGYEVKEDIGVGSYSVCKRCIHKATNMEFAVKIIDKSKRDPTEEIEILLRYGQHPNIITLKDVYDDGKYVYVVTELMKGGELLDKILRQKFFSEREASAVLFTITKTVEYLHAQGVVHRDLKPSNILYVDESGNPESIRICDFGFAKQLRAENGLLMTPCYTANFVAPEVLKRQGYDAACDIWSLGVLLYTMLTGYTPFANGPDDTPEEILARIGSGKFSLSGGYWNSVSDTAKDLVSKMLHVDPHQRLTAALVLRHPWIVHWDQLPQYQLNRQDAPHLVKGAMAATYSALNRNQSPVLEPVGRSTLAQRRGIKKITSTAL
Sequence of Dual specificity mitogen-activated protein kinase kinase 4 (P45985 whole entry): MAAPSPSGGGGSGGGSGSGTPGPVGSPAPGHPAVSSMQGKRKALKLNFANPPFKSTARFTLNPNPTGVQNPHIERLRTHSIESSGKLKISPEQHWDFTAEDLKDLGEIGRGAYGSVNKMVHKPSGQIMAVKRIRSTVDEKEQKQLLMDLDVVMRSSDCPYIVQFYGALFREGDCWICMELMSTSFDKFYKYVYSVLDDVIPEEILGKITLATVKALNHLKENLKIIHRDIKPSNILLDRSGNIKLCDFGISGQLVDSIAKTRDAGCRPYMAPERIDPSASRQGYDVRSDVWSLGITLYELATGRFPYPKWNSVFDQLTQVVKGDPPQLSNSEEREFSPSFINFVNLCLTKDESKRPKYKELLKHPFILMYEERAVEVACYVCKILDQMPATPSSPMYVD

Q: Which results are given for `N#Cc1ccnc(Nc2cc(C3CCN(C4COC4)CC3)n(C3CCCC3)n2)c1`?
A: Papp A→B at 5 µM (human MDR1): 8.8 ×10⁻⁶ cm/s; pKi [1]: 7.38; CL free (Rattus norvegicus): 327 mL/min/kg; clearance [2]: 34 mL/min/kg; inhibition [3]: Active; inhibition [4]: Active; inhibition [5]: Active; inhibition [6]: 3.1%; inhibition [7]: 23.8%; inhibition [8]: 5.7%; inhibition (TAK1/TAB1 (Homo sapiens)): 13.6%; inhibition [9]: 63.3%; inhibition [10]: 8.4%; inhibition [11]: -3.6%; inhibition [12]: 51.8%; inhibition [13]: 37.5%; pIC50 [14]: < 5.30; pIC50 [15]: < 5.30
